ChEMBL document CHEMBL4428026, “Discovery of New Monocarbonyl Ligustrazine-Curcumin Hybrids for Intervention of Drug-Sensitive and Drug-Resistant Lung Cancer” (J Med Chem, 2016)
Active and inactive are the calls of the source. No cut-off for these calls is given here.

Columns and labels:
[1] = tested on: A549; experiment: Antiproliferative activity against human A549 cells after 72 hrs by MTT assay; format: functional, cell-based; details: A549, 72 h
Procedure, shortened: (§1)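 Cells (A549, A549/DDP, SPC-A-1, LTEP-G-2, non-tumor bronchial epithelial HBE) were exposed in triplicate to vehicle or compound for 72 h. MTT (5 mg/mL in PBS) was then added for 4 h, formazan was dissolved in DMSO, and absorbance was read at 570 nm. IC50 values were derived from viability.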

[2] = tested on: A549/CDDP; experiment: Antiproliferative activity against human A549/CDDP cells after 72 hrs by MTT assay; format: functional, cell-based; procedure, shortened: as §1
[3] = tested on: A549; experiment: Induction of ROS generation in human A549 cells 2.1 to 4.2 uM after 60 mins by DHE staining-based fluorescence assay in presence of NAC; format: functional, cell-based
[4] = tested on: A549; experiment: Induction of ROS generation in human A549 cells 2.1 to 4.2 uM after 60 mins by DHE staining-based fluorescence assay; format: functional, cell-based
Procedure, shortened: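 A549 or A549/DDP cells were treated in triplicate for 60 min with vehicle DMSO (0.1%, v/v) or a range of compound concentrations. Cells were stained with dihydroethidium, and intracellular ROS fluorescence was read on a microplate reader at 300 and 610 nm. Three independent experiments were run.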

[5] = tested on: A549; experiment: Decrease in TrxR expression in human A549 cells at 2.1 to 4.2 uM after 24 hrs by Western blot method; format: functional, cell-based
Procedure, shortened: (§2)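 Cells were plated at 1 × 10^6/well overnight, then treated 24 h with vehicle DMSO (0.1%, v/v) or compound (A549, 2.1 or 4.2 µM; A549/DDP, 0.6 or 1.2 µM). Lysis was at 4 °C. Lysates were run on SDS-PAGE (7.5% gel, 20 µg/lane) and immunoblotted with ECL detection; phospho-Akt Ser473 and phospho-ERK Thr202/Tyr204 were probed. Bands were normalized to GAPDH (TrxR, Trx) or β-actin. Three independent experiments were run.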

[6] = tested on: A549/CDDP; experiment: Decrease in TrxR expression in human A549/CDDP cells at 0.6 to 1.2 uM after 24 hrs by Western blot method; format: functional, cell-based; procedure, shortened: as §2
[7] = tested on: A549; experiment: Induction of ROS generation in human A549 cells 2.1 to 4.2 uM after 60 mins by DHE staining-based fluorescence assay in presence of GSH; format: functional, cell-based
[8] = tested on: A549/CDDP; experiment: Induction of ROS generation in human A549/CDDP cells 0.6 to 1.2 uM after 60 mins by DHE staining-based fluorescence assay in presence of NAC; format: functional, cell-based
[9] = tested on: A549/CDDP; experiment: Induction of ROS generation in human A549/CDDP cells 0.6 to 1.2 uM after 60 mins by DHE staining-based fluorescence assay in presence of GSH; format: functional, cell-based
[10] = tested on: A549; experiment: Induction of apoptosis in human A549 cells at 2.1 to 4.2 uM after 24 hrs by annexin V-FITC/propidium iodide staining-based flow cytometry; format: functional, cell-based
Procedure, shortened: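 Cells were seeded at 1 × 10^5/well and treated 24 h with DMSO (1%) or compound. They were then washed in PBS, stained with FITC-Annexin V and propidium iodide, and apoptotic fractions were quantified by flow cytometry.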

[11] = tested on: A549; experiment: Induction of apoptosis in human A549 cells assessed as decrease in Bcl2 expression at 2.1 to 4.2 uM after 24 hrs by Western blot method; format: functional, cell-based; procedure, shortened: as §2
[12] = tested on: A549/CDDP; experiment: Induction of apoptosis in human A549/CDDP cells assessed as decrease in Bcl2 expression at 0.6 to 1.2 uM after 24 hrs by Western blot method; format: functional, cell-based; procedure, shortened: as §2
[13] = tested on: A549/CDDP; experiment: Induction of apoptosis in human A549/CDDP cells assessed as increase in Bax expression at 0.6 to 1.2 uM after 24 hrs by Western blot method; format: functional, cell-based; procedure, shortened: as §2
[14] = tested on: A549/CDDP; experiment: Induction of apoptosis in human A549/CDDP cells assessed as increase in Bax to Bcl2 ratio at 0.6 to 1.2 uM after 24 hrs by Western blot method; format: functional, cell-based; procedure, shortened: as §2
[15] = tested on: A549/CDDP; experiment: Induction of apoptosis in human A549/CDDP cells assessed as increase in cleaved caspase 3 level at 0.6 to 1.2 uM after 24 hrs by Western blot method; format: functional, cell-based; procedure, shortened: as §2
[16] = tested on: A549/CDDP; experiment: Induction of apoptosis in human A549/CDDP cells assessed as increase in cleaved PARP level at 0.6 to 1.2 uM after 24 hrs by Western blot method; format: functional, cell-based; procedure, shortened: as §2
[17] = tested on: A549; experiment: Effect on ERK expression in human A549 cells at 2.1 to 4.2 uM after 24 hrs by Western blot method; format: functional, cell-based; procedure, shortened: as §2
[18] = tested on: A549/CDDP; experiment: Effect on ERK expression in human A549/CDDP cells at 0.6 to 1.2 uM after 24 hrs by Western blot method; format: functional, cell-based; procedure, shortened: as §2
[19] = tested on: A549; experiment: Inhibition of ERK phosphorylation in human A549 cells at 2.1 to 4.2 uM after 24 hrs by Western blot method; format: cell-based; procedure, shortened: as §2
[20] = tested on: A549/CDDP; experiment: Inhibition of ERK phosphorylation in human A549/CDDP cells at 0.6 to 1.2 uM after 24 hrs by Western blot method; format: cell-based; procedure, shortened: as §2
[21] = tested on: A549/CDDP; experiment: Decrease in P-gp expression in human A549/CDDP cells at 0.6 to 1.2 uM after 24 hrs by Western blot method; format: functional, cell-based
Procedure, shortened: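 A549/DDP cells were treated for 24 h with vehicle DMSO (0.1%, v/v) or 0.6 or 1.2 µM compound. Lysates were run on SDS-PAGE (7.5% gel, 20 µg/lane), blotted to PVDF and probed with anti-P-gp, with detection by ECL. P-gp was normalized to β-actin. Three independent experiments were run.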

[22] = Acute toxicity in ICR mouse assessed as mortality at 200 to 450 mg/kg, ip measured at 1 hr post treatment; format: organism-based; details: in vivo
Procedure, shortened: (§3)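 Male and female ICR mice (7 weeks), randomized, 10 per group, given one intraperitoneal dose at 200, 250, 300, 350, 400 or 450 mg/kg. Animals were watched for abnormal behaviour and deaths up to two weeks. Deaths were tallied at 1 h, 4 h, day 3 and days 4-14, with survival on day 14. LD50 was calculated with 95% confidence limits.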

[23] = Acute toxicity in ICR mouse assessed as mortality at 200 to 450 mg/kg, ip measured on day 4 to 14 post treatment; format: organism-based; details: in vivo; procedure, shortened: as §3
[24] = Acute toxicity in ICR mouse assessed as mortality at 450 mg/kg, ip; format: organism-based; details: in vivo; procedure, shortened: as §3
[25] = Acute toxicity in ICR mouse assessed as survival at 450 mg/kg, ip measured on day 14; format: organism-based; details: in vivo; procedure, shortened: as §3
[26] = Acute toxicity in ICR mouse assessed as survival at 350 mg/kg, ip measured on day 14; format: organism-based; details: in vivo; procedure, shortened: as §3
[27] = Acute toxicity in ICR mouse assessed as survival at 300 mg/kg, ip measured on day 14; format: organism-based; details: in vivo; procedure, shortened: as §3
[28] = Acute toxicity in ICR mouse assessed as survival at 250 mg/kg, ip measured on day 14; format: organism-based; details: in vivo; procedure, shortened: as §3

In the case of `COc1cc(/C=C/C(=O)/C=C/c2nc(C)c(C)nc2C)ccc1O`, the IC50 [1] is reported as 2.19 µM, the IC50 [2] is reported as 0.6 µM and the Activity [3] is reported as “inactive”. For the same compound, the Activity [4] was “Active”, the Activity [5] was “Active” and the Activity [6] was “Active”. For the same compound, the Activity [7] was “inactive”, the Activity [8] was “inactive” and the Activity [9] was “inactive”. For the same compound, the Activity [10] was “Active”, the Activity [11] was “Active” and the Activity [12] was “Active”. For the same compound, the Activity [13] was “Active”, the Activity [14] was “Active” and the Activity [15] was “Active”. For the same compound, the Activity [16] was “Active”, the Activity [17] was “inactive” and the Activity [18] was “inactive”. For the same compound, the inhibition [19] was “Active”, the inhibition [20] was “Active” and the Activity [21] was “Active”. The Activity [22] was “Non-Toxic”, the Activity [23] was “Non-Toxic” and the Activity [24] was “Toxic”. For the same compound, the survival at 14 day [25] was 0%, the survival at 14 day [26] was 30% and the survival at 14 day [27] was 50%. For the same compound, the survival at 14 day [28] was 60%.
